Data on 1 compound can be found in ChEMBL document CHEMBL4428057, “Discovery, Synthesis, and Evaluation of 2,4-Diaminoquinazolines as a Novel Class of Pancreatic β-Cell-Protective Agents against Endoplasmic Reticulum (ER) Stress” (J Med Chem, 2016).

The test system of assay [1] is INS1. Description: Reversal of tunicamycin induced PARP cleavage in rat INS-1 cells at 20 uM after 2 to 24 hrs by Western blot analysis. It is filed as functional, cell-based. Summed up: (§1)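 Western blots of INS-1 cells (8×10^5/60-mm dish) treated with Tm 0.1 µg/mL ± compound 20 µM or DMSO for the indicated times. Lysates with EDTA and phosphatase inhibitors; 20 µg protein on 7% SDS-PAGE, PVDF. Primary antibodies at 1:1000 against ATF4, CHOP, cleaved caspase 3 or PARP; α-tubulin loading control; HRP secondaries. Representative of 3 experiments.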

Assay [2] has as its system INS1. Description: Reversal of tunicamycin-induced suppression of PDX1 mRNA levels in rat INS-1 cells at 20 uM after 24 hrs by qRT-PCR method. It is filed as functional, cell-based. In outline:
(§2)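 INS-1 cells (4×10^5/well, 6-well plates) given Tm 0.1 µg/mL ± compound 20 µM or DMSO for 24 h. INS1, INS2, PDX1 and MafA mRNA measured by qRT-PCR with rat primers. Means of 3 replicate wells, representative of 3 independent experiments; SD.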
For orientation: Real-time PCR tracks product formation cycle by cycle.

Assay [3] concerns INS1. As to the kind of experiment: Protection against BFA induced endoplasmic reticulum stress in rat INS-1 cells assessed as increase in cell viability at 20 uM after 72 hrs by CellTiter-Glo assay. It is filed as functional, cell-based. Summed up:
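INS-1 cells at 3×10^3/well (384-well) treated with brefeldin A 0.2 µg/mL ± compound 20 µM or DMSO for 72 h. Viability read as intracellular ATP by CellTiter-Glo luminescence. Means of 3 replicate wells, representative of 3 independent experiments; SD.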
(In general: ATP-based viability assays read luminescence as a measure of living cells.)

In assay [4] the test system is INS1. As to the kind of experiment: Reversal of tunicamycin-induced suppression of INS1 mRNA levels in rat INS-1 cells at 20 uM after 24 hrs by qRT-PCR method. It is filed as functional, cell-based. In outline: as §2
The species named for assay [5] is Rattus norvegicus. Description: Inhibition of IRE1alpha in rat INS-1 cells assessed as suppression of tunicamycin induced spliced XBP1 mRNA levels in at 20 uM after 4 to 24 hrs by agarose gel electrophoresis based RT-PCR method. It is filed as cell-based. In outline:
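Total XBP1 mRNA amplified by RT-PCR from INS-1 cells treated with Tm 0.1 µg/mL ± compound 20 µM or DMSO for the indicated times. Unspliced and spliced forms resolved on agarose gel; cyclophilin A as internal control. Representative of 3 independent experiments.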

Assay [6] relates to INS1. As to the kind of experiment: Protection against tunicamycin induced endoplasmic reticulum stress in rat INS-1 cells assessed as increase in cell viability after 3 days by CellTiter-Glo assay relative to control. It counts as functional. Summed up: (§3)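 INS-1 cells at 3×10^3/well (384-well) co-treated with Tm 0.1 µg/mL and compound for 72 h; CellTiter-Glo ATP luminescence. Activity is % rescue, with Tm alone = 0% and DMSO without Tm = 100%. EC50 from ten 2-fold serial dilutions by curve fit; triplicate.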

Assay [7] relates to Pancreatic beta cell. As to the kind of experiment: Decrease in tunicamycin induced apoptosis in human Beta cells assessed as […] insulin cells level at 10 uM after 48 hrs by TUNEL staining based confocal microscopy (reference value: 15%). It counts as functional. The arrangement: scale not given: the % may be the effect or the level left.
For assay [8], the target named is T1, Cyclic AMP-dependent transcription factor ATF-6 alpha (Rattus norvegicus) (UniProt G3V909).
T1 sequence (whole entry): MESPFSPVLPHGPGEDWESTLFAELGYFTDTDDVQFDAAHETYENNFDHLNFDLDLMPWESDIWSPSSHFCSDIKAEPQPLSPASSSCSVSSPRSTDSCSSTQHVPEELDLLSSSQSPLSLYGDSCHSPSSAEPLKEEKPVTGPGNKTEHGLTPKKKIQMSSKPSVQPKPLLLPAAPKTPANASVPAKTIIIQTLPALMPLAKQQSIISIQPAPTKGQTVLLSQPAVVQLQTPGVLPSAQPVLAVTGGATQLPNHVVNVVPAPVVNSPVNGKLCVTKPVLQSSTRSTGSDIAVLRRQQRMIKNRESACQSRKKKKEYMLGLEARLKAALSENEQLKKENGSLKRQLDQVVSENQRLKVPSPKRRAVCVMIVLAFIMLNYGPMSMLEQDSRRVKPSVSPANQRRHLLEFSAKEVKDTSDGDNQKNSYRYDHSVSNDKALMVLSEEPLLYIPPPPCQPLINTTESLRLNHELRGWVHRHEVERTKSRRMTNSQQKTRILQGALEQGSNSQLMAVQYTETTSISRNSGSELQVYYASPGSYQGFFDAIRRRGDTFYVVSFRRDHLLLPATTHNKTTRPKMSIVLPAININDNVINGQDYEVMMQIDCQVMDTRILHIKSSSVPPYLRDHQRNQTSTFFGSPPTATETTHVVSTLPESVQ
As to the kind of experiment: Inhibition of ATF6 in rat INS-1 cells assessed as suppression of tunicamycin induced Bip mRNA levels at 20 uM after 4 to 24 hrs by qRT-PCR method. It is filed as cell-based. In outline: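 INS-1 cells seeded at 4×10^5/well in 6-well plates, given Tm 0.1 µg/mL ± compound 20 µM or DMSO for the indicated times. Bip or GRP94 mRNA measured by qRT-PCR, expressed as fold-increase over untreated control. Means of 3 replicate wells, representative of 3 independent experiments.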

Assay [9] concerns Beta-TC6. Description: Protection against tunicamycin induced endoplasmic reticulum stress in mouse BetaTC6 cells assessed as increase in cell viability after 72 hrs by MTT assay. It is filed as functional, cell-based. Summed up:
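βTC6 cells (DMEM, 15% FBS) seeded at 3×10^3/well in 384-well plates with Tm 0.25 µg/mL ± compound or DMSO for 72 h. Viability by CellTiter-Glo (ATP luminescence) or MTT: 3 h with reagent at 37 °C, then 4 h with crystal-dissolving solution, absorbance at 570 nm. 3 replicate wells, 3 experiments.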
A general note: Formazan colour is commonly taken as a measure of viable cells.

The species named for assay [10] is Rattus norvegicus. Description: Inhibition of IRE1alpha in rat INS-1 cells assessed as suppression of tunicamycin induced spliced XBP1 mRNA levels at 20 uM after 4 to 24 hrs in by qRT-PCR method. It is filed as cell-based. Summed up:
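Spliced XBP1 mRNA in INS-1 cells (4×10^5/well, 6-well plates) measured by qRT-PCR with splicing-specific primers after Tm 0.1 µg/mL ± compound 20 µM or DMSO for the indicated times. Expressed as fold-increase over untreated control; 3 replicate wells, representative of 3 experiments, SD.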

Assay [11] deals with INS1. Description: Protection against tunicamycin induced endoplasmic reticulum stress in rat INS-1 cells assessed as increase in cell viability at 5 uM after 72 hrs by CellTiter-Glo assay. It counts as functional, cell-based.
The subject of assay [12] is INS1. As to the kind of experiment: Reversal of tunicamycin induced caspase-3 cleavage in rat INS-1 cells at 20 uM after 2 to 24 hrs by Western blot analysis. It is filed as functional, cell-based. In outline:
as §1

For assay [13], the system named is INS1. As to the kind of experiment: Protection against tunicamycin induced endoplasmic reticulum stress in rat INS-1 cells assessed as increase in cell viability after 3 days by CellTiter-Glo assay. It counts as functional, cell-based. The note with it: INS1, 72 h. In outline:
as §3

For orientation: EC50 means the concentration needed to bring the measured effect to its halfway point.

Calls of active or inactive are those of the source. No cut-off for these calls is given here.

Turning to `COc1ccc(CNc2nc(N3CCCCC3CO)nc3ccccc23)cc1` (racemic), the result in [1], in assay [2], in assay [3], in [4], in [11] and in assay [12] was Active. Also, the inhibition result in assay [5], in assay [8] and in [10] was “Active” in each case. Also, in assay [6], the “%max” value came out at 80.4%. For the same compound, the Activity is 3.5% in [7] and “Dose-dependent effect” in [9]. The EC50 in assay [13] turned out to be 560 nM.
